Calls of active or inactive are those of the source. No cut-off for these calls is given here.

Broadly, the IC50 is the concentration that inhibits the measured activity by half. By inhibition is commonly meant the relative decrease from the control value, in per cent.

Test [1] has as its target Poly(rC)-binding protein 2 (Homo sapiens) (UniProt Q15366). Kind of test: Binding affinity to PCBP2 in human NCI-H358 cells at 1 uM by mass spectrometry based pull down assay. Format: cell-based.
Test [2] has as its target Eukaryotic translation initiation factor 2A (Homo sapiens) (UniProt Q9BY44). Kind of test: Binding affinity to EIF2A in human NCI-H23 cells at 1 uM by mass spectrometry based pull down assay. The test is classed as cell-based.
For test [3], the target named is DNA mismatch repair protein Msh2 (Homo sapiens) (UniProt P43246). The test can be described thus: Binding affinity to MSH2 in human NCI-H23 cells at 1 uM by mass spectrometry based pull down assay. Format: cell-based.
The target of test [4] is Poly(rC)-binding protein 1 (Homo sapiens) (UniProt Q15365). Kind of test: Binding affinity to PCBP1 in human NCI-H23 cells at 1 uM by mass spectrometry based pull down assay. Format: cell-based.
Test [5] concerns the target Importin-5 (Homo sapiens) (UniProt O00410). Kind of test: Binding affinity to IPO5 in human NCI-H23 cells at 1 uM by mass spectrometry based pull down assay. The test is classed as cell-based.
Test [6] concerns the target Kinesin-1 heavy chain (Homo sapiens) (UniProt P33176). The test can be described thus: Binding affinity to KIF5B in human NCI-H23 cells at 1 uM by mass spectrometry based pull down assay. Format: cell-based.
For test [7], the target named is Thioredoxin reductase 1, cytoplasmic (Homo sapiens) (UniProt Q16881). The test can be described thus: Binding affinity to TXNRD1 in human NCI-H23 cells at 1 uM by mass spectrometry based pull down assay. Format: cell-based.
Test [8] deals with 80S Ribosome (Homo sapiens) (UniProt P08865+P42677+P62753+P15880+P23396+P61247+P62701+P22090+P46782+P62081+P62241+P46781+P46783+P62280+P25398+P62277+P62263+P62841+P62244+P62249+P08708+P62269+P39019+P60866+P63220+P62266+P62847+P62851+P62854+P62979+P62857+P62273+P62861+P39023+P36578+P46777+Q02878+P18124+P62424+P62917+P32969+P27635+P62906+P62913+P30050+P26373+P40429+P50914+P61313+P18621+Q07020+Q02543+P84098+P46778+P35268+P62829+P62750+P83731+P61254+P61353+P46776+P46779+P47914+P62888+P62899+P62910+P49207+P42766+P18077+Q9Y3U8+P83881+P61927+P61513+P63173+P62891+P62945+P05388+P05386). Kind of test: Binding affinity to RPL26 in human NCI-H358 cells at 1 uM by mass spectrometry based pull down assay. Format: cell-based.

Test [9] concerns the target Medium-chain specific acyl-CoA dehydrogenase, mitochondrial (Homo sapiens) (UniProt P11310). Kind of test: Binding affinity to ACADM in human NCI-H23 cells at 1 uM by mass spectrometry based pull down assay. The test is classed as cell-based. Put shortly:
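NCI-H23 or NCI-H358 cells were grown and lysed. Lysates were incubated overnight at 4 °C with 1 μM biotinylated covalent probe or DMSO, then pulled down on streptavidin beads. Proteins were run on polyacrylamide gels and stained with Coomassie. Bands were excised, digested and identified by mass spectrometry.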

A further test concerns the target Vigilin (Homo sapiens) (UniProt Q00341). Kind of test: Binding affinity to HDLBP in human NCI-H358 cells at 1 uM by mass spectrometry based pull down assay. Format: cell-based.
In test [10] the target is T1, Dual specificity mitogen-activated protein kinase kinase 3 (Homo sapiens) (UniProt P46734).
T1 sequence (whole entry): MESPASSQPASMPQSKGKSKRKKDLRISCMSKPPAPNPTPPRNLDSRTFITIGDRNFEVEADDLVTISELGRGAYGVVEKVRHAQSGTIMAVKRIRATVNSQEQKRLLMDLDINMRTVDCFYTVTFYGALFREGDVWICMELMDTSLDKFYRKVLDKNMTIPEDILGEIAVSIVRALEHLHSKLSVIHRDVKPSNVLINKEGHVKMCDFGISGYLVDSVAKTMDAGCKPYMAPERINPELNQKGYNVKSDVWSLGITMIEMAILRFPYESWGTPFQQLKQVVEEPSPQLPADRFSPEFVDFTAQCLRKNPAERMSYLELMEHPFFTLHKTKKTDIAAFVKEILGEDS
Kind of test: Binding affinity to MAP2K3 in human NCI-H23 cells at 1 uM by mass spectrometry based pull down assay. Format: cell-based.

In test [11] the target is Calmodulin-2 (Homo sapiens) (UniProt P0DP24). The test can be described thus: Binding affinity to CALM2 in human NCI-H23 cells at 1 uM by mass spectrometry based pull down assay. Format: cell-based.
Test [12] concerns the target T2, Mitogen-activated protein kinase kinase kinase 7 (Homo sapiens, UniProt O43318).
T2 sequence (O43318 whole entry): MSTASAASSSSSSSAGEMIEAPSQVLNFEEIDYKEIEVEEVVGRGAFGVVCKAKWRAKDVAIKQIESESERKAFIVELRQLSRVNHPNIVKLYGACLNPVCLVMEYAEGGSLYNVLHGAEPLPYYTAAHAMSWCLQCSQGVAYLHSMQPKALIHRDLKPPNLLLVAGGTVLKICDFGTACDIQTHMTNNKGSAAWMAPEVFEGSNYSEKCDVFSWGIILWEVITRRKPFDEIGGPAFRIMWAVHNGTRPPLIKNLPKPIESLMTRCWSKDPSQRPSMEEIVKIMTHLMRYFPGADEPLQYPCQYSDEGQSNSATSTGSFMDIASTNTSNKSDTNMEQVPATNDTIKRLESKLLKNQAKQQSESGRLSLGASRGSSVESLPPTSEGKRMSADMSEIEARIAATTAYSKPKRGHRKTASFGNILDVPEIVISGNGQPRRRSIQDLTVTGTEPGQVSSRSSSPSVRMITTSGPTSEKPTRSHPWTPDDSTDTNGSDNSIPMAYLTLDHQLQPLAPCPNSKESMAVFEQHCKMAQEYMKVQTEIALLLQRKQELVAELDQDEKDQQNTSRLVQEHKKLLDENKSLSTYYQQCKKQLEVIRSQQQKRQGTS
The test can be described thus: Inhibition of TAK1 (unknown origin) after 60 mins by biochemical assay.

Test [13] has as its target Phosphatidylinositol 4-phosphate 3-kinase C2 domain-containing subunit beta (Homo sapiens) (UniProt O00750). The test can be described thus: Inhibition of PIK3C2B in human SKCO1 cells at 1 uM after 4 hrs using biotin labeled VIFKCGDDLRQDMLTLQMIR probe by mass-spectrometric analysis relative to control. Format: cell-based.
Test [14] concerns the target BMP-2-inducible protein kinase (Homo sapiens) (UniProt Q9NSY1). Kind of test: Inhibition of human BIKE (34 to 329 residues) expressed in bacterial expression system assessed as enzyme activity at 10 uM by KINOMEScan assay relative to control. Also noted: scale not given: the % may be the effect or the level left. A digest of the protocol: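 In vitro ATP-site competition binding assay (KinomeScan) across a panel of 456 kinases. Compound was tested at 1 and 10 μM. The read-out is the binding inhibition score relative to control.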

Poly(rC)-binding protein 1 (Homo sapiens), sequence (Q15365 whole entry): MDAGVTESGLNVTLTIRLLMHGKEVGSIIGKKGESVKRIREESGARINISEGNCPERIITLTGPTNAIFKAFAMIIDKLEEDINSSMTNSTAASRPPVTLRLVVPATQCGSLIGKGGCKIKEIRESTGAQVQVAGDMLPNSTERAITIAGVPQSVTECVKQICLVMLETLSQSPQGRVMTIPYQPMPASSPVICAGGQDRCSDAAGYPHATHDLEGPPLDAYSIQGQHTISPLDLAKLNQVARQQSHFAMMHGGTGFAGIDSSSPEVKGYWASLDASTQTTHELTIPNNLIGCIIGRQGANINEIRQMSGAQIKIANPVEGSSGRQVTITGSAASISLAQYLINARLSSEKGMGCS
Importin-5 (Homo sapiens), sequence (O00410 whole entry): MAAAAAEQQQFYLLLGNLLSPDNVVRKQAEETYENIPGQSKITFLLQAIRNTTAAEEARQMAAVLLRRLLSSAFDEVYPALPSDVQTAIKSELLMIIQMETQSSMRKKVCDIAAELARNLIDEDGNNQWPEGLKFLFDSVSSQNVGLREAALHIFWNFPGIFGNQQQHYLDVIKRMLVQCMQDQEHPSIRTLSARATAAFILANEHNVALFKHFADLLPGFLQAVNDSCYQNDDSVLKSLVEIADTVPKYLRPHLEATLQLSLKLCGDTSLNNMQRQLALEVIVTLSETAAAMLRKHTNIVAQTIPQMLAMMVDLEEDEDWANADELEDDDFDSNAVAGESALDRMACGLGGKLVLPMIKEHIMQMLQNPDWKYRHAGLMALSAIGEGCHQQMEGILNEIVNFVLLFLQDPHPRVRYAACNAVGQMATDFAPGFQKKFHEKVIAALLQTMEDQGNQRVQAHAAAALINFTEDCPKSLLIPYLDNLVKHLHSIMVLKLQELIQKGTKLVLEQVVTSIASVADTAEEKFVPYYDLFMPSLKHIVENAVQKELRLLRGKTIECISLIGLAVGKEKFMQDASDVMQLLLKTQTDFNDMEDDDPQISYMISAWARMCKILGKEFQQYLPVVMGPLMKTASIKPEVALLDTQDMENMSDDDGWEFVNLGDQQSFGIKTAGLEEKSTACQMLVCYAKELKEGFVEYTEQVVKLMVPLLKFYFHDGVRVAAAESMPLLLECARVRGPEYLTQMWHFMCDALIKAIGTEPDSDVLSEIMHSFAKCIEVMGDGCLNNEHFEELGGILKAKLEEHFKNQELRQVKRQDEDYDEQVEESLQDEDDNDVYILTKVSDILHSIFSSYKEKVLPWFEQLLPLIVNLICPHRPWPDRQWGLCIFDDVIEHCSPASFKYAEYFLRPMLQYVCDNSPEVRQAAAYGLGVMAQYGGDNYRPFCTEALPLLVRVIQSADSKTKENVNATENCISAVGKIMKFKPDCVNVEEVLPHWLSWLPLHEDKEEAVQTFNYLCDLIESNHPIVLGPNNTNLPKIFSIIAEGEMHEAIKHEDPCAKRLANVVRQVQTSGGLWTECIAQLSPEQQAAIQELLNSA
Vigilin (Homo sapiens), sequence (Q00341 whole entry): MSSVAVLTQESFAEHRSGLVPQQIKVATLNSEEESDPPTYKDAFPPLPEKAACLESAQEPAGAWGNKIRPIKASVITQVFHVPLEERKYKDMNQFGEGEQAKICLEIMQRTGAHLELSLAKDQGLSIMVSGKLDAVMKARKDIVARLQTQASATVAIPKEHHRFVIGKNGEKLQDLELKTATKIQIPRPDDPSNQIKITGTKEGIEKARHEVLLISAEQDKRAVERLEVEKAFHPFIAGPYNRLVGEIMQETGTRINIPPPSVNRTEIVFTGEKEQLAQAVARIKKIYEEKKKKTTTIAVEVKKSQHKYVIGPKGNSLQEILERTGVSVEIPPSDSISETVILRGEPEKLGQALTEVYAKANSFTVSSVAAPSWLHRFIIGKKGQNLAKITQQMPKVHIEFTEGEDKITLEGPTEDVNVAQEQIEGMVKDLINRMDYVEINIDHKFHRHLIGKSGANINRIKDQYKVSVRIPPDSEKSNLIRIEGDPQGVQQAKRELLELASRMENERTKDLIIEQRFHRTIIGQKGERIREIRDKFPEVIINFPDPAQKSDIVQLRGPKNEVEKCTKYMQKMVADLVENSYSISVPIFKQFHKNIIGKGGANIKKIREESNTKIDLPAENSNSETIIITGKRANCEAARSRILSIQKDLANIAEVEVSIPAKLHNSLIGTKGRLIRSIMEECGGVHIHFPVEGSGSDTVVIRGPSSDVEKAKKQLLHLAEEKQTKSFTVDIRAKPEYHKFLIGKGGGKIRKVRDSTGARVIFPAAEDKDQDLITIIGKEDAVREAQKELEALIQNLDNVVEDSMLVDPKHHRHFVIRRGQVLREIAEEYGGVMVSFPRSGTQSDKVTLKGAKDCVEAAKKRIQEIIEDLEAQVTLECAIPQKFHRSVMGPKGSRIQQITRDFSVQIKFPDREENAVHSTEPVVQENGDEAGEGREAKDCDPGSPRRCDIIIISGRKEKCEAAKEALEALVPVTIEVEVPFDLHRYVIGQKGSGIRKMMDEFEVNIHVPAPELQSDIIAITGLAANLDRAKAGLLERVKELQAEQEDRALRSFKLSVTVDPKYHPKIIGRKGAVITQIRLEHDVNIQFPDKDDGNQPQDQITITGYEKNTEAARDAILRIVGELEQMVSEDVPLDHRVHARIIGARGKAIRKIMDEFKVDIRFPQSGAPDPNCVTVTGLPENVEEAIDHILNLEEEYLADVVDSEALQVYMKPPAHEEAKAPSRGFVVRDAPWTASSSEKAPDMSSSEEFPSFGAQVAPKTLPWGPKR
Phosphatidylinositol 4-phosphate 3-kinase C2 domain-containing subunit beta (Homo sapiens), sequence (O00750 whole entry, the tested form may be a part): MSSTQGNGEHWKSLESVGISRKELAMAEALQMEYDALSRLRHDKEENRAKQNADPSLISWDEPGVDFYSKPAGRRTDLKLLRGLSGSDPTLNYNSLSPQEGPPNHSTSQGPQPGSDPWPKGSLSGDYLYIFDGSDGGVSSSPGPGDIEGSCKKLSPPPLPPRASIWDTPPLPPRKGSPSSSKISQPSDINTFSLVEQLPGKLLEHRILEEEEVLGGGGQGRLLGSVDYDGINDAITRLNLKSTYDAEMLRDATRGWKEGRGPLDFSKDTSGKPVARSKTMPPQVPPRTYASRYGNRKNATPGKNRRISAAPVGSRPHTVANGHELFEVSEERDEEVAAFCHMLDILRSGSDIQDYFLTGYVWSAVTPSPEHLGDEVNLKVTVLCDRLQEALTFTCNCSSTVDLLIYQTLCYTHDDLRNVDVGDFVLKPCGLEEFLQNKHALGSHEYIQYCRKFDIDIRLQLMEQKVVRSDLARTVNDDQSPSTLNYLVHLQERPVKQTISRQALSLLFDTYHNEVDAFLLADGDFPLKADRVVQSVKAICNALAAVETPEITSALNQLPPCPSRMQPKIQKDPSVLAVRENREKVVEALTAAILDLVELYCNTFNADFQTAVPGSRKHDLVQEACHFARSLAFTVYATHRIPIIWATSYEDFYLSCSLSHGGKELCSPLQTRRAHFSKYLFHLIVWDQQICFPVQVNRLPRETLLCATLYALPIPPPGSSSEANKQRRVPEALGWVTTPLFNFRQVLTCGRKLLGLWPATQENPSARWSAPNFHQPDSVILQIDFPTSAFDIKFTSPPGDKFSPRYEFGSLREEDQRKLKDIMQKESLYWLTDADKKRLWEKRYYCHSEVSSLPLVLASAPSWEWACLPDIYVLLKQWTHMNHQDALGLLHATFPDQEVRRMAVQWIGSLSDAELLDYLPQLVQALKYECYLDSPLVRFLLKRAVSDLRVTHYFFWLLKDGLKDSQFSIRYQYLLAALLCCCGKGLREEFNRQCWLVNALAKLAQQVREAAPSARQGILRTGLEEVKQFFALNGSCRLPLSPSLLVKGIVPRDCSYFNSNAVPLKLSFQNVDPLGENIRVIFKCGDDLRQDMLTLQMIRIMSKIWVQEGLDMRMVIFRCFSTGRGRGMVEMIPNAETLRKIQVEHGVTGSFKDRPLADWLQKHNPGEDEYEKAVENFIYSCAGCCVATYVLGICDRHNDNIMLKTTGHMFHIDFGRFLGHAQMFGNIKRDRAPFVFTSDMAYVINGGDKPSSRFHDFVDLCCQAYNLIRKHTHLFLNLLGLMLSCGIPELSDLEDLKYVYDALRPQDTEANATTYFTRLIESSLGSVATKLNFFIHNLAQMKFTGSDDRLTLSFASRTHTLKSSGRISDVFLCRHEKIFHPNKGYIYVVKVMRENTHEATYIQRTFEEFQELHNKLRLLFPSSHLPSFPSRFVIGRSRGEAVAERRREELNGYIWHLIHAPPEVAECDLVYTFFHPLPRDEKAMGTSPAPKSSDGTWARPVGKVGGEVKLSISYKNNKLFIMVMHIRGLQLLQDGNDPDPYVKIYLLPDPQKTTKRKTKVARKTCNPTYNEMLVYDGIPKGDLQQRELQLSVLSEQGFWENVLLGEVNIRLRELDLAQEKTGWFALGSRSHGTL
Eukaryotic translation initiation factor 2A (Homo sapiens), sequence (Q9BY44 whole entry): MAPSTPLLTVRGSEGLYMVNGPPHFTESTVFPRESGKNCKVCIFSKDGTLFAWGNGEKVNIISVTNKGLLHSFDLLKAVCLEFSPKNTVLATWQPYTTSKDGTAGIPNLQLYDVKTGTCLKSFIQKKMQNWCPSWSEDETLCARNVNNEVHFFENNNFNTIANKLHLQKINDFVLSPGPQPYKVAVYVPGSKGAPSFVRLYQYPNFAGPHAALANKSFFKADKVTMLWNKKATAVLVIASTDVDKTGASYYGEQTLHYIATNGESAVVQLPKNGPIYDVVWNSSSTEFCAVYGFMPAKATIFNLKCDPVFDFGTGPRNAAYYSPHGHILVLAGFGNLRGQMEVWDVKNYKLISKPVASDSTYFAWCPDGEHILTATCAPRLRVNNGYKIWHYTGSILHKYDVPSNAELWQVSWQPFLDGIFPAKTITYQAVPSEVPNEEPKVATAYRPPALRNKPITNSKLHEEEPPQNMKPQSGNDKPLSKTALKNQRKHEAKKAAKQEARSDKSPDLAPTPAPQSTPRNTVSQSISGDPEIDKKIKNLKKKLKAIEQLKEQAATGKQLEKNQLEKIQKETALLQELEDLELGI

For the compound `C=CC(=O)Nc1ccccc1Nc1nc(Nc2ccc(N3CCN(CCOCCOCCOCCNC(=O)CCCC[C@@H]4SC[C@@H]5NC(=O)N[C@@H]54)CC3)cc2)ncc1Cl`, the outcome in test [1], in test [2], in test [3], in test [4], in test [5] and in test [6] was Active. In addition, the result (in test [7]; in [8]; in test [9]; on Vigilin (Homo sapiens); in [10]; in test [11]) was Active. The same compound registered a half-inhibitory concentration (IC50) in test [12] of 33 nM.

Consider `COc1cc(O)c2c(c1)/C=C/C[C@H](O)[C@H](O)C(=O)/C=C\C[C@H](C)OC2=O`, for which, in test [13], the inhibition came out at 8.3%. Also, the Activity in [14] worked out at 3.8%.

Source of the values: ChEMBL document CHEMBL4118021, “Studies of TAK1-centered polypharmacology with novel covalent TAK1 inhibitors” (Bioorg Med Chem, 2017).
